Ends that are not written are not given here.
Columns and labels:
[1] = target: T1, elastase (Sus scrofa, UniProt P00772); experiment: Elastase inhibition test; assay type: biochemical
Method in brief: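 Elastase from the commercial supply; test compound in 50 mM Tris-HCl, pH 8.0. The 1 mM substrate solution and the sample (buffer for the negative control) were mixed and A410 was read. Then 100 mU/mL elastase was added and incubated 5 min at 25℃, stopped with 2 M HCl, and A410 was read again. EGCG reference at 0.5 mg/mL; three independent experiments.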

[2] = test system: porcine pepsin; experiment: In vitro simulated gastric digestion stability, RP-HPLC; assay type: in vitro ADME; settings: pig, simulated gastric fluid with porcine pepsin, pH 2
Method in brief: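 Test peptide was digested with […] porcine pepsin at pH 2.0 ([…] KCl-HCl) and an enzyme:substrate ratio of 1:30 (w/w). Digestion ran 2 h at 37℃, shaking at 170 rpm. Enzyme was inactivated in boiling water for 10 min and the digest centrifuged at 6000 × g for 15 min. Peptide before and after digestion was compared by C18 RP-HPLC with water/0.1 % TFA and acetonitrile/0.1 % TFA, 1.0 mL/min, 220 nm detection; triplicate.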

[3] = target: T1, elastase; settings: bovine elastin peptides; ref Liu, Su, Zhou, Zhang, Zheng, & Zhao, 2018; cited from earlier work

T1 sequence (P00772 27-266): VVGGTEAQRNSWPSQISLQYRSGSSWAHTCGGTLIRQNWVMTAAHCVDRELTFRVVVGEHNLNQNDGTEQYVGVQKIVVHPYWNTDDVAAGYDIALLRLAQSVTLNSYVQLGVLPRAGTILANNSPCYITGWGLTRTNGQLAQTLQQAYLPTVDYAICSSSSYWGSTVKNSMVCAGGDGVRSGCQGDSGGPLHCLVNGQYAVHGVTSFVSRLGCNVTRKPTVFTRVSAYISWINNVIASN

Row | Substance | IC50 [1] | remaining at 2 h, 1 mg/mL [2] | elastase inhibitory activity (in words) [3]
1 | FFVPF [FFVPF, Phe-Phe-Val-Pro-Phe] | 715 µM | 87.5 ± 1.24% | 
2 | GLGPGVG |  |  | weakly active
3 | GLPY |  |  | most active
4 | GPGGVGAL |  |  | weakly active

Source: article PMC9574760 (Food Chemistry: Molecular Sciences, 2022)
